Key:
[1] = tested on: Human immunodeficiency virus 1; assay: Antiviral activity against HIV1 3B infected human MT2 cells assessed as cytoprotection after 5 days by MTT colorimetric method; format: functional, organism-based; settings: Human immunodeficiency virus 1, 3B, MT2, 120 h
How it was run: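 MT-2 human T-cells plated with a range of β-peptide concentrations and cultured with wild-type HIV-1 IIIB for 5 days. Live cells measured by MTT reduction to formazan, read at 595 nm. EC50 is the peptide concentration giving 50% survival of infected cells. Triplicate samples at each concentration.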

[2] = Selectivity ratio of CC50 for human MT2 cells to EC50 for HIV1 3B infected human MT2 cells; format: ADME, cell-based; settings: for selectivity ratio: MT2 cells and HIV1 3B infected MT2 cells, read-out: Ratio CC50/EC50
How it was run: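 Ratio of CC50 to EC50. CC50 comes from MTT viability of uninfected MT-2 cells given peptide alone. EC50 comes from MTT survival of MT-2 cells infected with HIV-1 IIIB after 5 days. Both curves used triplicate samples.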

[3] = Cytotoxicity against human MT2 cells by MTT colorimetric method; format: cell-based
How it was run: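 Uninfected MT-2 cells cultured with a range of β-peptide concentrations, without virus. Viability read by MTT colorimetric assay. CC50 is the concentration giving 50% inhibition of MT-2 cell growth. Triplicate samples at each concentration.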

[4] = Binding affinity to HIV1 gp41-GCN4-pIQI fusion protein IQN17; set-up: species or system Human immunodeficiency virus 1
How it was run: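 β-peptides labeled at the N-terminus with fluorescein-hexanoic acid NHS ester and tested in a direct fluorescence polarization assay against IQN17. IQN17 is a trimeric fusion of 17 gp41 N-terminal residues with a 29-residue isoleucine zipper. KD is taken at 50% binding of IQN17. Binding curves run in triplicate.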

Row | Compound | EC50 [1] | selectivity ratio [2] | CC50 [3] | Kd [4] | Ratio CC50/EC50 ([2]; mt2)
1 | CC[C@@](C)(CC(=O)N[C@H](CC(=O)O)CC(=O)NC(C)(C)CC(=O)N[C@@H](CC(=O)N[C@@H](CCN)CC(=O)NC(C)(C)CC(=O)N[C@H](CC(=O)NC(CC(=O)O)CC(=O)O)Cc1c[nH]c2ccccc12)Cc1c[nH]c2ccccc12)NC(=O)CC(C)(C)NC(=O)C[C@@H](N)CCN | 56 µM | 1.8 | 100 µM | 16.5 µM | 
2 | CC[C@@](C)(CC(=O)N[C@H](CC(=O)O)CC(=O)NC(C)(C)CC(=O)NC(CC(=O)N[C@@H](CCN)CC(=O)NC(C)(C)CC(=O)N[C@H](CC(=O)NC(CC(=O)O)CC(=O)O)Cc1c[nH]c2ccccc12)Cc1cccnc1)NC(=O)CC(C)(C)NC(=O)C[C@@H](N)CCN (stereo partly specified) | > 250 µM |  | > 250 µM | 104 µM | Not Active
3 | CC[C@@](C)(CC(=O)N[C@H](CC(=O)O)CC(=O)NC(C)(C)CC(=O)NC(CC(=O)N[C@@H](CCN)CC(=O)NC(C)(C)CC(=O)N[C@H](CC(=O)NC(CC(=O)O)CC(=O)O)Cc1c[nH]c2ccccc12)Cc1ccc(I)cc1)NC(=O)CC(C)(C)NC(=O)C[C@@H](N)CCN (stereo partly specified) | 8.9 µM |  | 23 µM | 14.1 µM | 
4 | CC[C@@](C)(CC(=O)N[C@H](CC(=O)O)CC(=O)NC(C)(C)CC(=O)NC(CC(=O)N[C@@H](CCN)CC(=O)NC(C)(C)CC(=O)N[C@H](CC(=O)NC(CC(=O)O)CC(=O)O)Cc1c[nH]c2ccccc12)Cc1ccccc1Cl)NC(=O)CC(C)(C)NC(=O)C[C@@H](N)CCN (stereo partly specified) | 8.8 µM | 3.5 | 31 µM | 13.3 µM | 
5 | CC[C@@](C)(CC(=O)N[C@H](CC(=O)O)CC(=O)NC(C)(C)CC(=O)NC(CC(=O)N[C@@H](CCN)CC(=O)NC(C)(C)CC(=O)N[C@H](CC(=O)NC(CC(=O)O)CC(=O)O)Cc1c[nH]c2ccccc12)Cc1ccc2ccccc2c1)NC(=O)CC(C)(C)NC(=O)C[C@@H](N)CCN (stereo partly specified) | 8.2 µM |  | 23 µM | 12.2 µM | 
6 | enfuvirtide | 0.0375 µM |  |  |  | 
7 | CC[C@@](C)(CC(=O)N[C@H](CC(=O)O)CC(=O)NC(C)(C)CC(=O)NC(CC(=O)N[C@@H](CCN)CC(=O)NC(C)(C)CC(=O)N[C@H](CC(=O)NC(CC(=O)O)CC(=O)O)Cc1c[nH]c2ccccc12)Cc1cccc(F)c1)NC(=O)CC(C)(C)NC(=O)C[C@@H](N)CCN (stereo partly specified) | 18 µM |  | 50 µM | 15.7 µM | 
8 | CC[C@@](C)(CC(=O)N[C@H](CC(=O)O)CC(=O)NC(C)(C)CC(=O)NC(CC(=O)N[C@@H](CCN)CC(=O)NC(C)(C)CC(=O)N[C@H](CC(=O)NC(CC(=O)O)CC(=O)O)Cc1c[nH]c2ccccc12)Cc1cccc(C(F)(F)F)c1)NC(=O)CC(C)(C)NC(=O)C[C@@H](N)CCN (stereo partly specified) | 19 µM | 7.9 | 150 µM | 10.2 µM | 
